# SENP1 FRET inh = inhibitors of human SENP1 SUMO protease catalytic domain. AID 624204. recombinant SENP1 catalytic domain, CyPet-SUMO1-YPet FRET cleavage. inhibition, % at 10 µM. Q9P0U3. 0.21% of 360,000 active;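 active means inhibition at least 30% at 10 µM, raw YFP signal under a set limit, fluorescence ratio 0.5 to 1.5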;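 further: 0% = enzyme with DMSO and 100% = no enzyme wells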
#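 System: Recombinant human SENP1 catalytic domain, His6-tagged | Incubation: Enzyme reaction for 50 min at room temperature, dark | Medium: Tris pH 8 with BME, BSA, NP40 and catalase | Also added: 25 nM SUMO1 FRET substrate | Compound: 10 µM single point, 0.5% DMSO | Measured by: FRET fluorescence in CFP and YFP emission channels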
# SENP8 block-1 = inhibitors of human SENP8 protease; purified SENP8, Z-RLRGG-aminoluciferin cleavage, luminescence; inhibition, % at 10 µM; 1.2% of 330,000 active; AID 2540; in the data active means inhibition above about 50%
# SENP7 inh = SENP7 protease inhibition. Q9BQF6. recombinant SENP7, Z-RLRGG-aminoluciferin luminescence, 40 min. AID 434973. inhibition, % at 5 µM. 1.5% of 330,000 active;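 active means inhibition above about 50% at the single test dose, limit read from the data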;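 further: plate controls were DMSO with enzyme for no effect and no enzyme buffer wells for full effect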
# Apaf-1 inh = blocks human Apaf-1 apoptosome activity; 0.71% of 330,000 active; inhibition, % at 20 µM; reconstituted apoptosome caspase-3 activity, DEVD-Rh110 fluorescence; O14727; active means inhibition of at least 40% at 20 µM;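 further: plate controls were DMSO wells for no effect and DEVD-CHO caspase inhibitor wells for full effect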
#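 Material: reconstituted apoptosome with Apaf-1, cytochrome c, caspase-9, procaspase-3, dATP; medium: pH 7.5 Hepes buffer with CHAPS, BSA, DTT; also added: cytochrome c and DEVD-Rh110 substrate; timing: 30 min plus 50 min, RT; signal: Rh110 fluorescence intensity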
# SENP6 block = SENP6 protease inhibition; Q9GZR1; AID 2599; Recombinant SENP6 catalytic domain, aminoluciferin luminescence; 1.8% of 330,000 active; inhibition, % at 10 µM;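 active means inhibition above about 50% at the single tested dose, limit read from the data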;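 further: plate controls were DMSO wells with enzyme for no effect and DMSO wells lacking enzyme for full effect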
# Target sequence (Q9GZR1 628-1112 limits assumed): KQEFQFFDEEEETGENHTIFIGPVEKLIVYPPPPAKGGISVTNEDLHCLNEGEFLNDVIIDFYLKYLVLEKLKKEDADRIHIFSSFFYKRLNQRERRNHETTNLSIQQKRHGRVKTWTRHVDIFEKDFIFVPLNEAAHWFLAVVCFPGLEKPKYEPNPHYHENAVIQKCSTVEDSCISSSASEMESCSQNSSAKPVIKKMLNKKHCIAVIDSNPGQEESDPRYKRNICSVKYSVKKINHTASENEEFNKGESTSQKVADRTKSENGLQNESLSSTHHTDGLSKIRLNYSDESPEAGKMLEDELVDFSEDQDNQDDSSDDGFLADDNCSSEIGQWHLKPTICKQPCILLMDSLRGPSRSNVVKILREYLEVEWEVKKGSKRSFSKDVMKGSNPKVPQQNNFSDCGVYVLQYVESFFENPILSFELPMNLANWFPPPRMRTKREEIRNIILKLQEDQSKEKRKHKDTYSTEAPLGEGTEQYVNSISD
# SENP8 block-2 = SENP8 (human) protease inhibition; Q96LD8; recombinant SENP8, Nedd8 substrate fluorescence; inhibition, % at 20 µM; 0.64% of 360,000 active; in the data active means inhibition mostly above about 40%, no sharp cut-off; inactive means mostly below about 27%
# SENP8 confirm = human SENP8 inhibition, confirmed; shares compounds with SENP7 inh; Recombinant SENP8, Z-RLRGG-aminoluciferin luminescence, 60 min; inhibition, % at 12.5 µM; 40% of 6,200 active; AID 488912;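 active means mean inhibition across replicates above about 50%, limit read from the data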
# SENP6 conf = confirmation of human SENP6 protease inhibitors. inhibition, % at 12.5 µM. shares compounds with SENP7 inh. 58% of 6,200 active. recombinant SENP6, Z-RLRGG-aminoluciferin luminescence
# SENP7 confirm = confirmation of human SENP7 protease inhibitors; shares compounds with SENP7 inh; recombinant SENP7, Z-RLRGG-aminoluciferin luminescence, 40 min; inhibition, % at 12.5 µM; 69% of 6,200 active; AID 488917
# Casp3 SENP sel = caspase-3 inhibition (SENP selectivity assay). shares compounds with SENP7 inh. purified caspase-3, Z-DEVD-aminoluciferin luminescence, 60 min. inhibition, % at 12.5 µM. 60% of 6,200 active. AID 488918;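 active means mean inhibition above about 50%, limit read from the data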;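 further: plate controls were enzyme with DMSO for no effect and wells without caspase-3 for full effect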
# Target sequence (P42574 28-227 limits assumed): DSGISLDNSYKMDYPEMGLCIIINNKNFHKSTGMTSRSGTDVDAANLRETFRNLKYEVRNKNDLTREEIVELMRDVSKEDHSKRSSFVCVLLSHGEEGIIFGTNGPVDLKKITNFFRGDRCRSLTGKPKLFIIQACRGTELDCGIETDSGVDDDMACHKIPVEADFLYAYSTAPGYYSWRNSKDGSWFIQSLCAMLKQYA
# SENP luc ctr = interferes with luciferase luminescence in SENP counter-screen; inhibition, % at 12.5 µM; shares compounds with SENP7 inh; 39% of 6,200 active; Pre-incubated SENP8/Z-RLRGG-aminoluciferin, luciferase luminescence interference;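 active means mean inhibition above about 50% when retested at one dose, limit read from the data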;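 further: plate controls were DMSO wells with completed reaction for no effect and substrate without enzyme for full effect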
# * marks the source's active call; other numbers are inactive results; i = inactive; / = not tested or not shown. A selection: hits, their analogues and other compounds. The true share with any hit is near 2.9%.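 How the source made its calls, unless noted: active means mean inhibition above about 50% in the one-dose retest (limit read from the data); inactive means the rest.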
SMILES,SENP1 FRET inh,SENP8 block-1,SENP7 inh,Apaf-1 inh,SENP6 block,SENP8 block-2,SENP8 confirm,SENP6 conf,SENP7 confirm,Casp3 SENP sel,SENP luc ctr
COCCn1c(C)cc(C(=O)COC(=O)c2n[nH]c3ccccc23)c1C,2,82*,86*,13,71*,21,94*,94*,100*,92*,87*
O=C(COC(=O)CCCN=C1NS(=O)(=O)c2ccccc21)NNC(=O)c1ccccc1,1,8,1,3,5,2,/,/,/,/,/
Cn1nccc1C(=O)Nc1ccc2c(c1)OCCO2,1,55*,71*,-11,81*,14,58*,58*,88*,88*,65*
Cc1cc(C(=O)COC(=O)C2=NNC(=O)CC2)c(C)n1-c1ccccc1,0,-4,7,-15,1,18,/,/,/,/,/
OCCN1CCN(CC/C=C2/c3ccccc3CSc3ccccc32)CC1,1,4,-3,-1,-14,24,/,/,/,/,/
O=C(O)c1cc(NN=C2c3ccccc3-c3ccccc32)ccc1Cl,-47,22,5,20,9,24,/,/,/,/,/
Cc1cc(=O)[nH]c(N=N/C(=N/Nc2ccc(O)cc2)c2ccccc2)n1,48*,38,17,9,61*,11,17,15,14,46,8
Nc1cccc2c1C(=O)N(c1ccccc1)C2=O,-50,1,1,-6,-4,-429,/,/,/,/,/
CS/C(N)=N/N=C/c1cc(C)ccc1O,-2,54*,63*,-4,-2,17,39,60*,85*,64*,66*
Cn1ccs/c1=N\C(=O)Nc1cccc(Cl)c1,2,52*,73*,-9,70*,7,17,17,67*,45,51*
O/C(=C\c1ccc2ccccc2n1)c1ccncc1,-27,90*,97*,-2,98*,-115,94*,94*,102*,97*,94*
C#CCOCCOCCOCCNc1nc(N2CCN(C(=O)CCCCCCCCCCNC(=O)Cn3cc(C[C@@H](C)O)nn3)CC2)nc(N2CCN(C(=O)CCCCCCCCCCNC(=O)[C@H](CO)n3cc(CCCSC)nn3)CC2)n1,1,2,0,37,5,16,/,/,/,/,/
CC(=O)Nc1ccc(-c2csc(Nc3ccccn3)n2)cc1,3,75*,73*,-17,87*,-6,74*,79*,96*,60*,86*
Cc1cccc(Nc2nc3c(s2)CCCC3)c1,-7,/,/,/,/,6,/,/,/,/,/
CNc1nc(N2CCc3ccccc32)ncc1F,1,79*,5,-8,86*,-8,85*,86*,98*,83*,87*
COc1cccc(-c2cc3nc(-c4ccccc4)cc(=O)n3[nH]2)c1,-6,85*,51*,13,87*,-328,-9,85*,79*,84*,16
O=C(Nc1ccccc1)Nc1cccc(NC(=O)Nc2ccccc2)c1F,3,-5,1,-4,-12,10,/,/,/,/,/
COC(=O)c1ccccc1Nc1ccccc1,1,0,2,8,-14,-31,/,/,/,/,/
Clc1ccc2oc(-c3ccccc3)nc2c1,2,63*,83*,7,-43,8,10,55*,91*,26,2
COc1ccccc1NC(=O)Nc1ccc(N2CCOCC2)cc1,1,39,56*,1,64*,11,65*,62*,87*,80*,66*
CCCS(=O)(=O)NC(=O)C1(C)CCN(C(=O)c2oc3ccccc3c2C)C1 (stereo unspecified),0,/,/,/,/,18,/,/,/,/,/
Cc1ccc(CNC(=O)CSc2nc(=O)n3ccc(C)cc3n2)cc1,-34,/,/,/,/,-91,/,/,/,/,/
Cc1ccc(-c2ccc(CCC(=O)O)o2)cc1,0,19,25,6,58*,-1,74*,70*,86*,61*,76*
COc1ccc(CCN=Cc2c(C)[nH]n(-c3ccc([N+](=O)[O-])cc3)c2=O)cc1OC,0,5,4,-3,23,13,/,/,/,/,/
CS(=O)(=O)c1ccc(Cl)c(NC(=O)COC(=O)COc2ccc3c(c2)CCC3)c1,4,-3,-8,12,-9,12,/,/,/,/,/
SMILES,SENP1 FRET inh,SENP8 block-1,SENP7 inh,Apaf-1 inh,SENP6 block,SENP8 block-2,SENP8 confirm,SENP6 conf,SENP7 confirm,Casp3 SENP sel,SENP luc ctr
Cc1ccc(C(=O)NCCN2C3=NC[C@H](C(C)C)N3C[C@H]2Cc2ccc(O)cc2)cc1Br,0,-2,-7,22,-13,0,/,/,/,/,/
CNc1ccc2ncc(-c3ccc(OC)c(OC)c3)n2n1,-11,/,/,/,/,i,/,/,/,/,/
Cc1cccc(C)c1NC(=O)C1(C)CSCC(=O)N1CCCN1CCOCC1 (stereo unspecified),1,/,/,/,/,25,/,/,/,/,/
Fc1cccc(F)c1/C=N/Nc1ccccn1,3,23,26,5,36,13,/,/,/,/,/
COc1cc(S(=O)(=O)N(C)C2CCCCC2)c(C)cc1C,0,/,/,/,/,2,/,/,/,/,/
N#C/C(=C\c1ccccc1[N+](=O)[O-])c1nc(C2CC2)cs1,1,-7,-5,13,-7,14,/,/,/,/,/
COc1ccc(/C=N/OCC(=O)Nc2nc3ccccc3s2)cc1,1,53*,54*,14,78*,0,-7,-6,-2,4,6
CN1CCN(c2nc3cc(N4CCOCC4)ccc3s2)CC1,0,/,/,/,/,26,/,/,/,/,/
O=C(NC1=NCCS1)C1COc2ccccc2O1 (stereo unspecified),2,64*,85*,-4,82*,21,77*,76*,95*,94*,85*
Cc1cccc(Nc2nc(-c3ccc(F)c(C)c3)cs2)n1,2,44,55*,15,53*,11,32,60*,76*,21,19
COc1ccc(NC(=O)COC(=O)C2CCCCC2)c([N+](=O)[O-])c1,2,-1,2,7,-10,12,/,/,/,/,/
COc1ccc(/C=C(\C#N)C(=O)OCC(=O)Nc2ccc(-c3nc4ccc(C)cc4s3)cc2)cc1,-28,16,53*,-7,-1,-425,24,20,45,26,54*

# Source: PubChem BioAssay
